Laboratory results from the RNAGym collection of RNA variant scans (doi:10.1126/science.aae0568).
This sample holds only a part of the variants without activity.

B1: tRNA (parent)
chain: GUUCCGUUGGCGUAAUGGUAACGCGUCUCCCUCCUAAGGAGAAGACUGCGGGUUCGAGUCCCGUACGGAACG

Variants of: B1
Test: yeast fitness relative to wild type (ratio to wild type); higher = fitter; tRNA-Arg(CCU), competitive growth, 37 C, YPD
Summary of the method: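 A pool of Saccharomyces cerevisiae strains, each with a tRNA-Arg(CCU) gene variant at the native genomic locus, was competed in YPD at 37°C for 24 hours across six parallel replicates. The variants had been chemically synthesised at a 3% per-site mutation rate over 69 sites, and gene amplicons before and after competition were read by 100-nucleotide paired-end sequencing. Darwinian fitness relative to wild type rested on changes in genotype frequencies. Genotypes required ≥ 100 starting reads, and estimates < 0.5 were set to 0.5.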

Variant | yeast fitness
GUUCCGUUCGCGUAAUGGUCACGCGUCUCCCUCCUAAGGAGAAGACUGCGGGUUCGAGUCCCGUAAGGAACG | 0.601
GUUCCGUUCGCGUAUCGGUAACGCGUCUCCCUCCUUAGGAGAAGACUGCGGGUUCGAGUCCCGUACGGCACG | ≤ 0.5
GUUCCGUUCGCGUAAUGGUAACGCGUCUCCCUCCUCAGGAGAAGACUGGGGGUUCGAGUCCCGUGCGGAACG | 0.681
GUUCCGUUCGCGUAUUGGUAACGCGUCGCCCUCCUAAGGAGAAGACUGCGGGUUGGAGUCCCGUACGGUACG | 0.599
GUUCCGUUCGCGUAAUGGUAACGCGUCUCCCUCCUAAGGAGAAGACUGCGGGUUCGCGUCCCGUACGGAACG | 0.56
GUUCCGUUCGCGUAAUGGUAACGCGUCUCCCUCCUAAGGAGAGGACUGCGGGUUCGAGUCCCGUACGAAACG | ≤ 0.5
GUUCCGUUCGCGUAAUGGUAGCGCGUCUCCCUCCUAAGGAGAACACCGCGGGUUCGAGUCCCGUACGGAACG | ≤ 0.5
GUUCCGUUCGCGUAAUGGUAACGCGUCUCCCUCCUAGGGAAAAGACUGCAGGUUCGAGUCCCGUACGGAACG | 0.532
GUUCCGUUCGCGUAAUGGUAUCGCGUUUCCCUCCUAAGGAGAAAACUGCGGGUUCGAGUCCCGUAUGGAACG | 0.602
GUUCCGUUCGCGUAAUGGUAACGCGUCUCCCUCCUUAGGAGAAGACUGCGGGUUCGAGUGCCCUACGGAACG | ≤ 0.5
GUUCCGUUCGCGUAAUGGUAGCGCGUCUCCCUCCUAAGGAGAAGACUGCGGGUUCGAGUCCCGUACGGUACG | 0.512
GUUCCGUUCGCGUAAUGGUAACGCGUCUCCCUCCUAAGGAGUAGACUGCGGGUUCGAGUCCGGUACGGAACG | ≤ 0.5
GUUCCGUUCGCGUAAUGGUAACGCGUCUCCCUCCUAAGGAGAUGACUGAGGGUUCGAGUCCCGUACGGAACG | ≤ 0.5
GUUCCGUUCGCGUAAUGGUGACGCGUCUCCCUCCUAAGGAGUACACUGCCGGUUCGAGUCCCGUACGGAACG | ≤ 0.5
GUUCCGUUCGCGUAAUGGUAGCGCGUCUCCCUCCUAAGGAGAAGACUGCGGGUUCGAGUACCGUACGGAACG | ≤ 0.5
GUUCCGUUCGCGUAUUGGUAACGCGUCGCCCUCCUAAGGAGUAGACUGCGGGUUCGAGUCCCGUACGGAACG | ≤ 0.5
GUUCCGUUCGCGUAAUGGUGACGCGUCUCCCUCCCGAGGAGAAGACUGCGGGUUCGAAUCCCGUACAGAACG | ≤ 0.5
GUUCCGUUCGCGUAAUGGUAACGCGUCUCCCUCCUAAGGAGGAGACUGCGGGUUCGAGUCCGGUACGGGACG | ≤ 0.5
GUUCCGUUCGCGUAAUGGUAACGCGUCUCCCUCCUAAGGUGAAGACUGCGGGUUCGAGUCCCGUAUGGAACG | 0.622

Variant | yeast fitness
GUUCCGUUCGCGUAAUGGUAACGCGUCUCCCUCCUAUGGAGAAGACUGCGGGUUCGAGUCCCGUACGGAACG | 0.663
GUUCCGUUCGCGUAAUGGUAUCGCGUCUCCCUCCUAAGGAGAAGACUGCGGGUACGAGUCCCGUACGGAGCG | ≤ 0.5
GUUCCGUUCGCGUAAUGGUUACGCGUCACCCUCCUAAGGAGAAGACUGCGGGUUCGAGUCCCGUACGGAACG | 0.535
GUUCCGUUCGCGUAAUGGUAACGCGUCUCCCUCCUAGGGAGAAGACUGCGGGUUCGAGUCCUGUACGGAACG | ≤ 0.5
GUUCCGUUCGCGUAAUGGUUACGCGUCUCCCUCCUAAGGAGAAGACUGCGGGUUCGAGUCCCGUACGGAACG | 0.667
GUUCCGUUCGCGUAAUGGUGACGCGUCUCCCUCCUAAGGAGAAGACUGCGGGUUCGAGUCCCGUACGGAACG | 0.668
GUUCCGUUCGCGUAAUGGUAACGCGUCUCCCUCCUAAGGAGAAGGCUGCGGGUUCGAGUCCCGUACGGAACG | 0.78
GUUCCGUUCGCGUAAUGGUGACGCGUCUCCCUCCUUAGGAGAAGACUGCGGGUUCGAGUCCCGUACGGAACG | ≤ 0.5
GUUCCGUUCGCGUAAUGGUAACGCGUCUCCCUCCUUAGGAGAAGCCUGCGGAUUCGAGUCCCGUACGGAACG | ≤ 0.5
GUUCCGUUCGCGUAAUGGUAACGCGUCUCCCUCCUAAGGAGAAGACUGCGGGUUCGGGACCCGUACGGAACG | ≤ 0.5
GUUCCGUUCGCGUAAUGGUACCGCGUCUUCCUCCUAAGGAGAAGACUGCGGGUUCGAGUCCCGUACGGAACG | ≤ 0.5
GUUCCGUUCGCGUAAUGGUAACGCGUCUCCCUCCUAGGGAGAAGACUGCGGGUUCGAGUCCCGUACGAAACG | ≤ 0.5
GUUCCGUUCGCGUAAUGGUCACGCGUUUCCCUCCUAAGAAGAAGACUGCGGGUUCAACUCCCGUACGGAACG | ≤ 0.5
GUUCCGUUCGCGUAAUGGUAACGCGUCUCCCUCCUAUGGAGAAGACUGCGGAUUCGAGUCCCGUACGGAACG | ≤ 0.5
GUUCCGUUCGCGUAAUGGUAACGCGUCUCCCUCCUAAGGAGUAGACUGCGGGUUCGAGUCCCGUACGGAACG | 0.624
GUUCCGUUCGCGUAAUGGUAACGCGUCUCCCUCCUAAGGAGGAGACUGCGGGUUCGAGUCCCGUACGGAACG | 0.673
GUUCCGUUCGCGUAAUGGUAACGCGUCUCCCUCCUAAGGAGAUGACUGCGGGUUCGAGUCCCGUACGGAACG | 0.694
GUUCCGUUCGCGUAAUGGUAGCGCGUCUCCCUCCUAAGGAGAAGACUGCGGGUUCGAGUCCCGUAUGGUACG | ≤ 0.5
GUUCCGUUCGCGUAAUGGUCACGCGUCUCCCUCCUAAGGAGAAGACUGCGGGUUCGAGUCCCGUACCGAACG | 0.537
